Among the data in ChEMBL document CHEMBL4387700, “A novel, potent, and orally bioavailable thiazole HCV NS5A inhibitor for the treatment of hepatitis C virus” (Eur J Med Chem, 2019) are CC50 values, retold here.

This data set can be described thus: Cytotoxicity against human HuH7 cells assessed as reduction in cell viability by MTS assay. Format: cell-based, Huh-7. The procedure, abridged: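 Viability of Huh-7 cells was read by MTS assay.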
(In general: Formazan colour is commonly taken as a measure of viable cells.)

Bounds are passed on as bounds.

By CC50 is commonly meant the concentration at which the toxic effect on the cells reaches its halfway point. `COC(=O)N[C@H](C(=O)N1CCC[C@H]1c1ncc(-c2ccc(-c3ccc(-c4cnc([C@@H]5CCCN5C(=O)[C@@H](NC(=O)OC)c5ccccc5)s4)cc3)cc2)s1)c1ccccc1`: the CC50 is greater than 50 µM.

Turning to `CN(C)CCC(=O)N[C@H](C(=O)N1CCC[C@H]1c1ncc(-c2ccc(-c3ccc(-c4cnc([C@@H]5CCCN5C(=O)[C@H](NC(=O)CCN(C)C)c5ccccc5)s4)cc3)cc2)s1)c1ccccc1`, the CC50 was greater than 50 µM.

Consider `O=C(CCn1cccc1)N[C@@H](C(=O)N1CCC[C@H]1c1ncc(-c2ccc(-c3ccc(-c4cnc([C@@H]5CCCN5C(=O)[C@H](NC(=O)CCn5cccc5)c5ccccc5)s4)cc3)cc2)s1)c1ccccc1`, for which the CC50 is greater than 50 µM.

Take `CCC(=O)N[C@H](C(=O)N1CCC[C@H]1c1ncc(-c2ccc(-c3ccc(-c4cnc([C@@H]5CCCN5C(=O)[C@H](NC(=O)CC)c5ccccc5)s4)cc3)cc2)s1)c1ccccc1`: the 50% cytotoxic concentration (CC50) was greater than 50 µM.

With `O=C(N[C@H](C(=O)N1CCC[C@H]1c1ncc(-c2ccc(-c3ccc(-c4cnc([C@@H]5CCCN5C(=O)[C@H](NC(=O)C5CC5)c5ccccc5)s4)cc3)cc2)s1)c1ccccc1)C1CC1`, the cytotoxic concentration (CC50) was greater than 50 µM.

Turning to `CC(=O)N[C@H](C(=O)N1CCC[C@H]1c1ncc(-c2ccc(-c3ccc(-c4cnc([C@@H]5CCCN5C(=O)[C@H](NC(C)=O)c5ccccc5)s4)cc3)cc2)s1)c1ccccc1`, the CC50 is greater than 50 µM.

Regarding `O=C(N[C@@H](C(=O)N1CCC[C@H]1c1ncc(-c2ccc(-c3ccc(-c4cnc([C@@H]5CCCN5C(=O)[C@H](NC(=O)c5ccco5)c5ccccc5)s4)cc3)cc2)s1)c1ccccc1)c1ccco1`, the CC50 is greater than 50 µM.

Take `O=C(CCN1CCCCC1)N[C@H](C(=O)N1CCC[C@H]1c1ncc(-c2ccc(-c3ccc(-c4cnc([C@@H]5CCCN5C(=O)[C@H](NC(=O)CCN5CCCCC5)c5ccccc5)s4)cc3)cc2)s1)c1ccccc1`: the CC50 was greater than 50 µM.

`CC(C)C[C@@H](NC(=O)C1CC1)C(=O)N1CCC[C@H]1c1ncc(-c2ccc(-c3ccc(-c4cnc([C@@H]5CCCN5C(=O)[C@@H](CC(C)C)NC(=O)C5CC5)s4)cc3)cc2)s1`: the half-maximal cytotoxic concentration (CC50) was greater than 50 µM.

For `COC(=O)N[C@H](C(=O)N1CCC[C@H]1c1ncc(-c2ccc(-c3ccc(-c4cnc([C@@H]5CCCN5C(=O)[C@H](NC(=O)OC)c5ccccc5)s4)cc3)cc2)s1)c1ccccc1`, the cytotoxic concentration (CC50) was greater than 50 µM.

For the molecule `CCN(CC)CCC(=O)N[C@H](C(=O)N1CCC[C@H]1c1ncc(-c2ccc(-c3ccc(-c4cnc([C@@H]5CCCN5C(=O)[C@H](NC(=O)CCN(CC)CC)c5ccccc5)s4)cc3)cc2)s1)c1ccccc1`, the CC50 was greater than 50 µM.

As to `CCCC(=O)N[C@H](C(=O)N1CCC[C@H]1c1ncc(-c2ccc(-c3ccc(-c4cnc([C@@H]5CCCN5C(=O)[C@H](NC(=O)CCC)c5ccccc5)s4)cc3)cc2)s1)c1ccccc1`, the CC50 was greater than 50 µM.

As to `CCCC[C@H](NC(=O)OC)C(=O)N1CCC[C@H]1c1ncc(-c2ccc(-c3ccc(-c4cnc([C@@H]5CCCN5C(=O)[C@H](CCCC)NC(=O)OC)s4)cc3)cc2)s1`, the cytotoxic concentration (CC50) is greater than 50 µM.

For `O=C(N[C@H](C(=O)N1CCC[C@H]1c1ncc(-c2ccc(-c3ccc(-c4cnc([C@@H]5CCCN5C(=O)[C@H](NC(=O)c5ccncc5)c5ccccc5)s4)cc3)cc2)s1)c1ccccc1)c1ccncc1`, the 50% cytotoxic concentration (CC50) was greater than 50 µM.

Consider `O=C(N[C@H](C(=O)N1CCC[C@H]1c1ncc(-c2ccc(-c3ccc(-c4cnc([C@@H]5CCCN5C(=O)[C@H](NC(=O)N5CCCCC5)c5ccccc5)s4)cc3)cc2)s1)c1ccccc1)N1CCCCC1`, for which the 50% cytotoxic concentration (CC50) was greater than 50 µM.

Take `CC(C)(C)C(=O)N[C@@H](C(=O)N1CCC[C@H]1c1ncc(-c2ccc(-c3ccc(-c4cnc([C@@H]5CCCN5C(=O)[C@H](NC(=O)C(C)(C)C)c5ccccc5)s4)cc3)cc2)s1)c1ccccc1`: the CC50 is greater than 50 µM.

Regarding `CCCC(=O)N[C@@H](C(=O)N1CCC[C@H]1c1ncc(-c2ccc(-c3ccc(-c4cnc([C@@H]5CCCN5C(=O)[C@H](NC(=O)CCC)c5ccccc5)s4)cc3)cc2)s1)c1ccccc1`, the CC50 was greater than 50 µM.

As for `O=C(N[C@@H](C(=O)N1CCC[C@H]1c1ncc(-c2ccc(-c3ccc(-c4cnc([C@@H]5CCCN5C(=O)[C@H](NC(=O)N5CCOCC5)c5ccccc5)s4)cc3)cc2)s1)c1ccccc1)N1CCOCC1`, the half-maximal cytotoxic concentration (CC50) was greater than 50 µM.

With `O=C(N[C@H](C(=O)N1CCC[C@H]1c1ncc(-c2ccc(-c3ccc(-c4cnc([C@@H]5CCCN5C(=O)[C@H](NC(=O)C5CCCC5)c5ccccc5)s4)cc3)cc2)s1)c1ccccc1)C1CCCC1`, the CC50 was greater than 50 µM.

For the molecule `CS(=O)(=O)N[C@@H](C(=O)N1CCC[C@H]1c1ncc(-c2ccc(-c3ccc(-c4cnc([C@@H]5CCCN5C(=O)[C@H](NS(C)(=O)=O)c5ccccc5)s4)cc3)cc2)s1)c1ccccc1`, the cytotoxic concentration (CC50) was greater than 50 µM.

`O=C(CCN1CCCCC1)N[C@@H](C(=O)N1CCC[C@H]1c1ncc(-c2ccc(-c3ccc(-c4cnc([C@@H]5CCCN5C(=O)[C@H](NC(=O)CCN5CCCCC5)c5ccccc5)s4)cc3)cc2)s1)c1ccccc1`: the CC50 was greater than 50 µM.

Consider `CC(C)(C)[C@@H](NC(=O)C1CC1)C(=O)N1CCC[C@H]1c1ncc(-c2ccc(-c3ccc(-c4cnc([C@@H]5CCCN5C(=O)[C@H](NC(=O)C5CC5)C(C)(C)C)s4)cc3)cc2)s1`, for which the CC50 was greater than 50 µM.

`CC(=O)N[C@@H](C(=O)N1CCC[C@H]1c1ncc(-c2ccc(-c3ccc(-c4cnc([C@@H]5CCCN5C(=O)[C@H](NC(C)=O)c5ccccc5)s4)cc3)cc2)s1)c1ccccc1`: the half-maximal cytotoxic concentration (CC50) is greater than 50 µM.

On to `O=C(N[C@H](C(=O)N1CCC[C@H]1c1ncc(-c2ccc(-c3ccc(-c4cnc([C@@H]5CCCN5C(=O)[C@H](NC(=O)c5ccccn5)c5ccccc5)s4)cc3)cc2)s1)c1ccccc1)c1ccccn1`, for which the CC50 is greater than 50 µM.

Regarding `CC(C)[C@@H](NC(=O)C1CC1)C(=O)N1CCC[C@H]1c1ncc(-c2ccc(-c3ccc(-c4cnc([C@@H]5CCCN5C(=O)[C@H](NC(=O)C5CC5)C(C)C)s4)cc3)cc2)s1`, the CC50 was greater than 50 µM.

As to `CC[C@@H](NC(=O)C1CC1)C(=O)N1CCC[C@H]1c1ncc(-c2ccc(-c3ccc(-c4cnc([C@@H]5CCCN5C(=O)[C@@H](CC)NC(=O)C5CC5)s4)cc3)cc2)s1`, the 50% cytotoxic concentration (CC50) was greater than 50 µM.

Regarding `O=C(N[C@H](C(=O)N1CCC[C@H]1c1ncc(-c2ccc(-c3ccc(-c4cnc([C@@H]5CCCN5C(=O)[C@H](NC(=O)c5ccccc5)c5ccccc5)s4)cc3)cc2)s1)c1ccccc1)c1ccccc1`, the cytotoxic concentration (CC50) is greater than 50 µM.

On to `O=C(N[C@@H](C(=O)N1CCC[C@H]1c1ncc(-c2ccc(-c3ccc(-c4cnc([C@@H]5CCCN5C(=O)[C@H](NC(=O)c5ccsc5)c5ccccc5)s4)cc3)cc2)s1)c1ccccc1)c1ccsc1`, for which the CC50 is greater than 50 µM.

Turning to `CC(C)C(=O)N[C@H](C(=O)N1CCC[C@H]1c1ncc(-c2ccc(-c3ccc(-c4cnc([C@@H]5CCCN5C(=O)[C@H](NC(=O)C(C)C)c5ccccc5)s4)cc3)cc2)s1)c1ccccc1`, the CC50 is greater than 50 µM.

Turning to `O=C(CCn1cccc1)N[C@H](C(=O)N1CCC[C@H]1c1ncc(-c2ccc(-c3ccc(-c4cnc([C@@H]5CCCN5C(=O)[C@H](NC(=O)CCn5cccc5)c5ccccc5)s4)cc3)cc2)s1)c1ccccc1`, the CC50 is greater than 50 µM.

`CCOC(=O)N[C@H](C(=O)N1CCC[C@H]1c1ncc(-c2ccc(-c3ccc(-c4cnc([C@@H]5CCCN5C(=O)[C@@H](NC(=O)OCC)C(C)C)s4)cc3)cc2)s1)C(C)C`: the CC50 was greater than 50 µM.

On to `O=C(N[C@@H](C(=O)N1CCC[C@H]1c1ncc(-c2ccc(-c3ccc(-c4cnc([C@@H]5CCCN5C(=O)[C@H](NC(=O)c5ccncc5)c5ccccc5)s4)cc3)cc2)s1)c1ccccc1)c1ccncc1`, for which the CC50 is greater than 50 µM.
